Results as given in ChEMBL document CHEMBL1139834, “Synthesis and structure-activity relationships of new benzodioxinic lactones as potential anticancer drugs” (J Med Chem, 2007).
pIC50: −log10 of the molar value. Active and inactive are the calls of the source. The rule behind the calls is not given here.

How the values were obtained:
[1] = tested on: HT-29; test: Cytotoxicity against human HT29 cell line; assay type: cell-based
Outline: (§1)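 Cells grown at 37 °C under 5% CO2 in medium with 2 mM L-glutamine, penicillin, streptomycin and 20% heat-inactivated horse serum. Drug in DMSO (0.5% final) added to exponentially growing cells seeded at 0.8 × 10^5 cells/mL. Coulter counting in quadruplicate at 48 h (L1210) or 96 h (HT-29). IC50 from probit of % growth inhibition versus log dose; four independent runs in triplicate.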

[2] = tested on: L1210; test: Cytotoxicity against mouse L1210 cell line; assay type: cell-based; parameters: Activity: concentration or dose not given beside the values; conditions: for pIC50: Mus musculus, L1210; for Activity: mouse, l1210; outline: as §1
[3] = tested on: L1210; test: Cell cycle arrest in mouse L1210 cell line by accumulation at 8N phase at 20 uM after 24 hrs; assay type: functional
Outline: (§2)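 L1210 cells in RPMI 1640 with 2 mM L-glutamine, penicillin, streptomycin and 20% heat-inactivated horse serum, 5% CO2, 37 °C, exposed to several drug concentrations. Cells fixed in 70% ethanol, washed, stained 30 min at room temperature with propidium iodide plus RNAse in PBS, then flow cytometry. Read-out is percentage of cells in each cycle phase after 24 h exposure.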

[4] = organism: Homo sapiens; test: Inhibition of topoisomerase 2 assessed by DNA cleavage complex formation assay
Outline: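 Cleavage complex formed on pYRG plasmid DNA by human topoisomerase II purified from placenta. Linear DNA product quantified by densitometry relative to ellipticine.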

[5] = tested on: L1210; test: Cell cycle arrest in mouse L1210 cell line by accumulation at 8N phase at 5 uM after 24 hrs; assay type: functional; outline: as §2
[6] = tested on: L1210; test: Cell cycle arrest in mouse L1210 cell line by accumulation at G2/M phase at 5 uM after 24 hrs; assay type: functional; outline: as §2
[7] = Effect on DNA sequence recognition assessed by DNase I footprinting assay; assay type: functional
[8] = tested on: L1210; test: Cell cycle arrest in mouse L1210 cell line by accumulation at G2/M phase at 1 uM after 24 hrs; assay type: functional; outline: as §2
[9] = tested on: L1210; test: Cell cycle arrest in mouse L1210 cell line by accumulation at G2 phase at 1 uM after 24 hrs; assay type: functional
Outline: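 L1210 cells grown in RPMI 1640 with 2 mM L-glutamine, penicillin, streptomycin and 20% heat-inactivated horse serum at 37 °C, 5% CO2, then drug-exposed (methods 21 h; footnote 24 h). Ethanol (70%) fixed, then washed. Stained 30 min at room temperature in PBS with […] RNase and propidium iodide. Flow cytometry gives % cells in each cycle phase.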

| Compound | pIC50 [1] | pIC50 [2] | other results |
| --- | --- | --- | --- |
| CCCCCc1c2c(c(C)c3c1C(=O)OC3)Oc1ccc(OC)cc1O2 | < 5.00 | < 5.00 | Activity [2]: 78% |
| Cc1c2c(c(CCCCCC(=O)O)c3c1Oc1ccccc1O3)C(=O)OC2 | < 5.00 | < 5.00 | – |
| Cc1c2c(c(C)c3c1Oc1ccccc1O3)C(=O)OC2 | < 4.00 | < 4.00 | – |
| CCCCCCCCc1c2c(c(C)c3c1C(=O)OC3)Oc1ccccc1O2 | < 5.00 | < 5.00 | – |
| CCCCCCc1c2c(c(C)c3c1C(=O)SC3)Oc1ccccc1O2 | 4.46 | 4.72 | – |
| CCCCCCCc1c2c(c(C)c3c1C(=O)OC3)Oc1ccccc1O2 | 5.72 | 5.41 | Activity [3]: 70% |
| CCCCCCCCc1c2c(c(C)c3c1Oc1ccccc1O3)C(=O)OC2 | < 5.00 | < 5.00 | – |
| CCCCc1c2c(c(C)c3c1Oc1ccccc1O3)C(=O)OC2 | 4.75 | < 4.00 | – |
| Cc1c2c(c(CC(C)CC(C)(C)C)c3c1Oc1ccccc1O3)C(=O)OC2 (stereo not drawn) | < 5.00 | 4.87 | – |
| Cc1c2c(c(CCCCCC#N)c3c1Oc1ccccc1O3)C(=O)OC2 | 6.92 | 6.27 | Activity [4]: inactive; Activity [5]: 88% |
| CCCCCc1c2c(c(C)c3c1Oc1cc(OC)ccc1O3)C(=O)OC2 | < 5.00 | < 5.00 | Activity [2]: 70% |
| CCCCCCCc1c2c(c(C)c3c1Oc1ccccc1O3)C(=O)OC2 | 4.66 | < 5.00 | – |
| Cc1c2c(c(C)c3cnccc13)Oc1ccccc1O2 | 4.66 | 5.92 | – |
| CCCCCCc1c2c(c(CCCCCC)c3c1Oc1ccccc1O3)C(=O)OC2 | < 5.00 | < 5.00 | – |
| CNCCCCc1c2c(c(C)c3c1C(=O)OC3)Oc1ccccc1O2 | 6.27 | 5.62 | Activity [5]: 86%; Activity [6]: 86% |
| CCCCCc1c2c(c(C)c3c1C(=O)OC3)Oc1ccccc1O2 | 6.92 | 5.74 | Activity [7]: inactive; Activity [4]: inactive; Activity [5]: 80%; Activity [6]: 80% |

| Compound | pIC50 [1] | pIC50 [2] | other results |
| --- | --- | --- | --- |
| Cc1c2c(c(CCCCC(=O)O)c3c1Oc1ccccc1O3)C(=O)OC2 | < 5.00 | 4.05 | – |
| COc1cccc2c1C(=O)c1c(O)c3c(c(O)c1C2=O)C[C@@](O)(C(=O)CO)C[C@@H]3O[C@H]1C[C@H](N)[C@H](O)[C@H](C)O1 [DOXORUBICIN] | 6.32 | 7.54 | Activity [8]: 86% |
| CCc1c2c(c(C)c3c1Oc1ccccc1O3)C(=O)OC2 | < 5.00 | < 5.00 | – |
| CCCc1c2c(c(C)c3c1Oc1ccccc1O3)C(=O)OC2 | < 5.00 | < 5.00 | Activity [2]: 115% |
| Cc1c2c(c(CCCCCN)c3c1Oc1ccccc1O3)C(=O)OC2 | 5.24 | 4.89 | – |
| CC1OC(=O)C2=C1Oc1ccccc1O2 (stereo not drawn) | < 5.00 | < 5.00 | – |
| Cc1c2c(c(CCCCCC#N)c3c1C(=O)OC3)Oc1ccccc1O2 | < 5.00 | < 5.00 | – |
| CCCCCc1c2c(c(C)c3c1Oc1ccccc1O3)C(=O)OC2 | 5.04 | 5.14 | Activity [5]: 35%; Activity [6]: 35% |
| CCc1c2c(c(C)c3c1C(=O)OC3)Oc1ccccc1O2 | < 5.00 | < 5.00 | – |
| Cc1c2c(c(CCCCC#N)c3c1Oc1ccccc1O3)C(=O)OC2 | 4.62 | 4.11 | – |
| CCCCCCc1c2c(c(C)c3c1Oc1ccccc1O3)C(=O)OC2 | 4.74 | < 5.00 | Activity [2]: 118.3% |
| Cc1c2c(c(CC(C)CC(C)(C)C)c3c1C(=O)OC3)Oc1ccccc1O2 (stereo not drawn) | < 5.00 | < 5.00 | Activity [2]: 70% |
| CCCc1c2c(c(C)c3c1C(=O)OC3)Oc1ccccc1O2 | < 5.00 | < 5.00 | Activity [2]: 111% |
| CCCCCCc1c2c(c(C)c3c1C(=O)OC3)Oc1ccccc1O2 | 6.42 | 5.70 | Activity [5]: 86%; Activity [6]: 86% |
| Cc1c2ccncc2c(C)c2c1[nH]c1ccccc12 [ELLIPTECINE] | 4.83 | 6.72 | Activity [9]: 50% |
